In PubChem BioAssay AID493089 (Broad Institute, 2011):
“And” between values parts separate entries of the source, which are not always exact repeats. Identical values can stand only once. Inconclusive results are not listed. The source made the active and inactive calls.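 The calls were made as follows: active = fitted half-maximal dose no more than ten times the top valid dose tested, with signal falling; inconclusive = flat curve at 30 to 70% inhibition, or poor fit; inactive = the rest, including rising signal.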

Test system: not listed separately
Assay: growth inhibition of fluconazole-resistant C. albicans, confirmation, CaCi-2 isolate, dry powder retest, set 2 (AID 493089)
Settings: C. albicans CaCi-2 + fluconazole growth, Alamar Blue, 48 h; at 1.2 µM (top of the series)
Procedure, shortened: (§1)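 System – fluconazole-resistant Candida albicans clinical isolate CaCi-2 · Times – 48 h compound exposure, 37 °C, 90% humidity, 2 h dye · Signal – Alamar Blue fluorescence, Ex 544 nm, Em 590 nm · Measure – relative growth, signal decrease as inhibition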
With `COc1ccc2c(c1)c1nc3n(c(=O)c1n2CC(=O)N1CCC(C)CC1)CCS3` the activity change, negative = inhibition was -8.53% (inactive).

Same assay, conditions: C. albicans CaCi-2 + fluconazole growth, Alamar Blue, 48 h; at 12 µM (top of the series)
In the case of `N#Cc1cccc(N2CCN(C(=O)c3ccc(Cl)cc3)CC2)n1`, the activity change, negative = inhibition was -7.37% (inactive).
In the case of `O=C(Cn1c2ccccc2c2nc3n(c(=O)c21)CCCS3)c1ccc(F)cc1`, the activity change, negative = inhibition was -21.3% (inactive).
In the case of `O=C(O)Cn1nc(-c2ccccc2)c2ccccc21`, the activity change, negative = inhibition was -10.3% (inactive).
For `COC(=O)Cn1c(-c2ccccc2)nc2ccccc21`, the activity change, negative = inhibition was -10.6% (inactive).
For `O=C(Cn1c2ccccc2c2nc3n(c(=O)c21)CCS3)NCCc1ccc(Cl)cc1`, the activity change, negative = inhibition was -24.6% (inactive).

Test system: C. albicans CaCi-2 (fluconazole-resistant clinical isolate) + fluconazole growth, Alamar Blue, 48 h
Assay: as above
Settings: not given
Procedure, shortened: as §1
Work on `CCN(CC)C(=O)Cn1c2ccc(F)cc2c2nc3n(c(=O)c21)CCS3` yielded an AC50 of 645 nM.
For `CC1CCN(C(=O)Cn2c3ccccc3c3nc4n(c(=O)c32)CCS4)CC1`, the AC50 was 5130 nM.
Work on `O=c1c2[nH]c3ccccc3c2nc2n1CCS2` yielded an AC50 of 10500 nM.
`O=c1c2[nH]c3ccc(F)cc3c2nc2n1CCS2` showed an AC50 of 3410 nM.
Work on `O=C(Cn1c2ccc(F)cc2c2nc3n(c(=O)c21)CCS3)N1CCCCCC1` yielded an AC50 of 1490 nM.
`O=C(Cn1c2ccc(F)cc2c2nc3n(c(=O)c21)CCS3)N1CCCCC1` showed an AC50 of 628 nM.
For `COC(=O)Cn1nc(-c2ccccc2)c2ccccc21`, the AC50 was 2890 nM.
For `COc1ccc(NC(=O)Cn2c3ccccc3c3nc4n(c(=O)c32)CCS4)cc1`, the AC50 was 3020 nM.
Work on `O=C(Cn1c2ccccc2c2nc3n(c(=O)c21)CCS3)N1CCCCC1` yielded an AC50 of 2150 nM.
For `COC(=O)Cn1nc(-c2ccc(C)cc2)c2ccccc21`, the AC50 was 12000 nM.
`CC1CCN(C(=O)Cn2c3ccc(F)cc3c3nc4n(c(=O)c32)CCCS4)CC1` gave an AC50 of 2740 nM.
For `CCN(CC)C(=O)Cn1c2ccccc2c2nc3n(c(=O)c21)CCS3`, the AC50 was 1740 nM and 2300 nM.
With `O=C(Cn1c2ccccc2c2nc3n(c(=O)c21)CCS3)N1CCOCC1` the AC50 was 3570 nM.
In the case of `O=C(Cn1c2ccc(F)cc2c2nc3n(c(=O)c21)CCS3)N1CCCC1`, the AC50 was 583 nM.
With `O=C(Cn1c2ccccc2c2nc3n(c(=O)c21)CCS3)N1CCCC1` the AC50 was 1100 nM and 3520 nM.
